High-throughput results as filed in PubChem BioAssay.
Hits are enriched below; roughly 2.9% of the tested compounds scored in any of these assays.
SENP6 inh – inhibitors of human SENP6 protease. Q9GZR1. Recombinant SENP6 catalytic domain, aminoluciferin luminescence. inhibition, % at 10 µM. 330,000 compounds, 1.8% hits. AID 2599;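 active means inhibition above about 50% at the single tested dose, limit read from the data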;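 further: plate controls were DMSO wells with enzyme for no effect and DMSO wells lacking enzyme for full effect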
SENP8 block-1 – inhibitors of human SENP8 protease | Q96LD8 | purified SENP8, Z-RLRGG-aminoluciferin cleavage, luminescence | inhibition, % at 10 µM | 330,000 compounds, 1.2% hits | AID 2540; in the data active means inhibition above about 50%
Target sequence (Q96LD8 whole entry, looked up): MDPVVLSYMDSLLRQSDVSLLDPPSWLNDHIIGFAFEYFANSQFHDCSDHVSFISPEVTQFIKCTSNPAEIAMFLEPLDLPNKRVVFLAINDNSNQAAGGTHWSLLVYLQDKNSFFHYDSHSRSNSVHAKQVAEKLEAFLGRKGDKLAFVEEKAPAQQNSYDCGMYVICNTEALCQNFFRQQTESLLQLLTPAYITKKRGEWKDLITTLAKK
SENP8 block-2 – SENP8 (human) protease inhibition; Q96LD8; recombinant SENP8, Nedd8 substrate fluorescence; inhibition, % at 20 µM; 360,000 compounds, 0.64% hits; AID 602440; in the data active means inhibition mostly above about 40%, no sharp cut-off; inactive means mostly below about 27%
SENP1 inh – inhibitors of human SENP1 SUMO protease catalytic domain. 360,000 compounds, 0.21% hits. inhibition, % at 10 µM. Q9P0U3. recombinant SENP1 catalytic domain, CyPet-SUMO1-YPet FRET cleavage;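 active means inhibition at least 30% at 10 µM, raw YFP signal under a set limit, fluorescence ratio 0.5 to 1.5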;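 further: 0% = enzyme with DMSO and 100% = no enzyme wells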
Target sequence (Q9P0U3 419-644 limits assumed): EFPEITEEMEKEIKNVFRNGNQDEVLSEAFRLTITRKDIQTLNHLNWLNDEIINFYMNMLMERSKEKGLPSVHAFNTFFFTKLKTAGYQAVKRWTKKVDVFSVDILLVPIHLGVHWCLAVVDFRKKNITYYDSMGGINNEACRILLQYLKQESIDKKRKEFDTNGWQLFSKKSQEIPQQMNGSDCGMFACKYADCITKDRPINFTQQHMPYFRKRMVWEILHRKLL
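System: Recombinant human SENP1 catalytic domain, His6-tagged | Incubation: Enzyme reaction for 50 min at room temperature, dark | Medium: Tris pH 8 with BME, BSA, NP40 and catalase | Also added: 25 nM SUMO1 FRET substrate | Compound: 10 µM single point, 0.5% DMSO | Measured by: FRET fluorescence in CFP and YFP emission channels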
SENP7 block – inhibitors of human SENP7 protease; Q9BQF6; recombinant SENP7, Z-RLRGG-aminoluciferin luminescence, 40 min; inhibition, % at 5 µM; 330,000 compounds, 1.5% hits; AID 434973;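 active means inhibition above about 50% at the single test dose, limit read from the data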;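 further: plate controls were DMSO with enzyme for no effect and no enzyme buffer wells for full effect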
Apaf-1 inh – human Apaf-1 inhibition; O14727; reconstituted apoptosome caspase-3 activity, DEVD-Rh110 fluorescence; inhibition, % at 20 µM; AID 489030; 330,000 compounds, 0.71% hits; active means inhibition of at least 40% at 20 µM;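 further: plate controls were DMSO wells for no effect and DEVD-CHO caspase inhibitor wells for full effect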
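detection = Rh110 fluorescence intensity | test system = biochemical Apaf-1 apoptosome reconstitution | also added = cytochrome c and DEVD-Rh110 substrate | schedule = 30 min plus 50 min, RT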
SENP8 conf – SENP8 (human) inhibition, single concentration confirmation | shares compounds with SENP8 block-2 | purified SENP8, Nedd8-AMC/pro-Nedd8 cleavage fluorescence, 30 min | AID 624319 | 1,400 compounds, 15% hits | inhibition, % at 25 µM; in the data active means inhibition mostly above about 39%, no sharp cut-off; inactive means mostly below about 34%
The depositor's hits bear a star; . = not tested or not shown.

SMILES | SENP6 inh | SENP8 block-1 | SENP8 block-2 | SENP1 inh | SENP7 block | Apaf-1 inh | SENP8 conf
CCN(CC)S(=O)(=O)c1ccc2c(c1)nc(SCC(=O)NC1CC1)n2-c1ccccc1OC | -9 | 4 | 43* | 0 | 2 | 14 | 26
CC1(OC(=O)C2CCCC2)C(=O)C=C2C=C3CCCCN3C=C2C1=O (stereo unspecified) | 6 | -11 | 57* | -6 | -2 | 36 | 60*
Cc1ccc(S(=O)(=O)[N-]c2nc3ccccc3nc2-n2cc[n+](CCC(C)C)c2)cc1 | 10 | 13 | -260 | -47 | 1 | -1 | .
CCOC(=O)c1[nH]cnc1C(=O)NC1CCN(C(=O)OC(C)(C)C)CC1 | 0 | -4 | -3 | 2 | 6 | -4 | .
Cc1ccc(OCCCCN2CCCCC2)cc1 | -19 | -5 | 2 | 1 | -17 | -3 | .
COc1ccccc1OCCNC(=O)c1cc(F)c(F)cc1Cl | 6 | -2 | 41* | 1 | -2 | -10 | 14
O=C(c1cccnc1)N(Cc1ccccc1)C(c1ccccc1)c1nc2ccccc2[nH]1 (stereo unspecified) | . | . | 8 | -1 | . | . | .
COc1ccc(NC(=O)C2CC(=O)N/C(=N/NC(=O)c3ccc(Cl)cc3)S2)cc1 (stereo unspecified) | 7 | -2 | 40* | 2 | 12 | 9 | 9
Cc1ccc(NC(=O)c2ccc(CN3CCc4ccccc4C3)cc2)cc1 | 21 | 6 | 71* | -1 | 12 | 48* | 29
Oc1[nH]c2ccccc2c1N=Nc1ccccn1 | . | . | 21 | 8 | . | . | .
Cc1ccc(C)c(Nc2c([N+](=O)[O-])cc(C(=O)N3CC(=O)Nc4ccccc43)cc2[N+](=O)[O-])c1 | -6 | -7 | 60* | 2 | 0 | 22 | 20
COc1c(O)cc2c(c1O)[C@@H]1O[C@H](CO)[C@@H](O)[C@H](O)C1OC2=O (stereo partly specified) | -9 | -2 | 43* | 1 | -5 | 5 | 13
O=C(Cc1c(F)cccc1Cl)Nc1nccs1 | 10 | 8 | 18 | 1 | 0 | -4 | .
CS(=O)(=O)Nc1ccc(F)cc1 | . | . | 13 | -1 | . | . | .
Cc1ccc(CCNC(=O)c2cccc(NC3=NC4CS(=O)(=O)CC4S3)c2)cc1 (stereo unspecified) | -8 | 2 | 11 | 1 | -2 | 3 | .
CCc1nc(SCC(=O)N2CCCc3ccccc32)c2oc3ccccc3c2n1 | -4 | 2 | 46* | 2 | 6 | 8 | 7
COC(=O)CCCC1=CC2=CC(=O)C(C)(OC(=O)c3cccs3)C(=O)C2=CN1CCN1CCOCC1 (stereo unspecified) | 19 | 7 | 51* | -72 | 6 | 16 | 55*
COc1ccc(NC(=O)c2cc(C3CCCCN3C(=O)OCc3ccccc3)on2)c(C)c1 (stereo unspecified) | . | . | 12 | 2 | . | . | .
Cc1ccc(C2c3[nH]c4ccccc4c3C[C@H]3C(=O)N(c4ccccc4C(=O)N4CCC[C@H]4C(=O)O)C(=O)N23)cc1 (stereo partly specified) | 2 | 1 | 43* | -55 | -1 | -1 | -7
C[C@H](CO)N1C[C@H](C)[C@@H](CN(C)S(C)(=O)=O)Oc2c(NC(=O)Nc3ccccc3)cccc2C1=O | -14 | -6 | 15 | 2 | 0 | 12 | .
CC(=O)C1=C(C)NC2(O)c3ccccc3C(=O)C12O (stereo unspecified) | 4 | 6 | 66* | -4 | 4 | 0 | 53*
N#C/C(=N\Nc1ccc(S(=O)(=O)N2CCCCCC2)cc1)C(N)=S | -18 | 15 | 31 | 3 | -7 | 9 | .
O=C(c1ccccc1)c1ccccc1 | 0 | -5 | 61* | 3 | 1 | -7 | 7
Cc1ccc(NC(=O)c2cc(C)n(-c3cccc(C)c3)c2C)cc1 | 18 | -4 | 17 | -3 | -3 | 4 | .
Cc1csc2c(N3CCN(C(=O)c4ccc(C(C)(C)C)cc4)CC3)ncnc12 | -30 | -15 | 40* | -2 | 1 | 22 | 20
CCOCCOc1cc(NCc2ccccc2)c2ncn(C(C)C)c2c1 | . | . | 40* | -87 | . | . | 80*
C=CCNc1nc2c3ccccc3n(C(C)=O)c2s1 | 1 | -2 | 51* | 0 | 2 | 5 | 34
O=C(NCc1ccc2c(c1)OCO2)C1CC(=O)N(CCc2ccc(Cl)cc2)C1 (stereo unspecified) | -2 | 0 | 2 | 2 | 0 | -6 | .
